Compounds with a hit are over-represented: about 3.4% of the library has one in this group of screens.
Wee1 degr inh: Wee1 degradation inhibitors, primary screen, cell-based, HeLa, Wee1K328M-luciferase, luminescence. reporter increase, % at 5 µM. hit rate 1.2% among 220,000. Wee1-like protein kinase (Homo sapiens), P30291. HeLa Luc-Wee1K328M stability; 100% = proteasome inhibitor MG132 effect;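 active = activation above the mean of all tested compounds plus 3 SD, set per screening run, cut at about 8.8% in these data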;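 also: cells exposed to compound for 20 h before luminescence read; 0% = DMSO alone and 100% = MG132 at 30 µM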
PHOSPHO1 block: PubChem AID 1565. hit rate 1.1% among 290,000. inhibition, % at 13.3 µM. recombinant PHOSPHO1, absorbance phosphatase assay; in the data active = inhibition above about 60%
Target sequence (Q8TCT1 whole entry, looked up): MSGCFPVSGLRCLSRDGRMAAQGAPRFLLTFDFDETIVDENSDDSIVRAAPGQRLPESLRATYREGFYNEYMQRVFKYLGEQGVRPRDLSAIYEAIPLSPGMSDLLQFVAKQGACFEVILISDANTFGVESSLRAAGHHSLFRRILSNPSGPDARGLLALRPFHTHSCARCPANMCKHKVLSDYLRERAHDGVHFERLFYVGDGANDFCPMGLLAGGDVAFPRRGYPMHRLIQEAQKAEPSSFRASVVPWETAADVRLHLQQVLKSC
RanGTP-Imp inh: inhibitors of RanGTP-importin-beta interaction, primary screen, biochemical, FRET, CFP-Ran, YFP-importin-beta, homogeneous; AID 2216, 2009; Ran GTPase (GTP-bound) - importin-beta complex; cell-free CFP-Ran/YFP-importin-beta FRET ratio; inhibition, % (test concentration not listed); hit rate 1.1% among 300,000;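 active = more than half of the replicate wells show a fall in the fluorescence ratio signal beyond about 16%, limit read from the data, passing the limit was not always enough; inconclusive = exactly half of the replicate wells pass the set limit; inactive = fewer than half of replicates pass the limit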;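 also: 0% = DMSO wells and 100% = Ran loaded with GDP instead of GTP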
HMGR II inh: inhibitors of E. faecalis class II HMGR, primary screen, biochemical, Enterococcus faecalis; purified E. faecalis HMGR, NADPH absorbance 340 nm kinetic; inhibition, % at 10 µM; HMG-CoA reductase (Enterococcus faecalis, mvaE); hit rate 0.41% among 190,000;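 active = inhibition above a set limit, the median over all tested compounds plus 3 SD, cut at about 9.5% in these data; inconclusive = no clear call, values can overlap the other calls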;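 also: enzyme runs in reverse so mevalonate oxidation gives rising NADPH absorbance; 0% = complete reaction with DMSO and 100% = background rate lacking mevalonate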
Runt-CBFb FRET: inhibitors of RUNX1 Runt–CBFb binding, primary screen, biochemical, FRET, Cerulean-Runt, Venus-CBFb, uHTS; Cerulean-Runt/Venus-CBFb FRET ratio 530/480, 1 h; inhibition, % at 20 µM; hit rate 0.46% among 220,000;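 active = inhibition over about 50% at 20 µM in the single-dose screen, limit read from the data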;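 also: 0% = DMSO wells and 100% = excess unlabeled CBFb competitor control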
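Measured by: fluorescence energy transfer, 422 nm excitation, 530/480 nm emission; test system: Cerulean-tagged RUNX1 Runt domain (FRET donor) fusion protein; buffer or medium: Tris pH 7.5 buffer with BSA; compound: one dose, 20 µM compound, 1% DMSO; times: two 1 h room-temperature incubations shielded from light; benchmarks: unlabeled CBFb 5 µM, positive control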
Runt-SMMHC FRET: inhibitors of RUNX1 Runt–CBFb-SMMHC binding, primary screen, biochemical, FRET, Cerulean-Runt, Venus-CBFb-SMMHC, uHTS; Runt-related transcription factor 1 (Homo sapiens) + Core-binding factor subunit beta …; Cerulean-Runt/Venus-CBFb-SMMHC FRET ratio 530/480, 1 h; inhibition, % at 20 µM; hit rate 0.74% among 220,000; AID 1434, 2008;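 active = mean inhibition across duplicate retests at 20 µM reaching about 50%, limit read from the data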;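 also: 0% = DMSO wells and 100% = wells with excess untagged CBFb-SMMHC; inhibitors lower the FRET ratio by blocking Runt binding to CBFb-SMMHC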
Active calls of the source: *.

Cc1cc(-c2cccs2)n[nH]1 was read as Wee1 degr inh 3, PHOSPHO1 block 11, RanGTP-Imp inh 0, HMGR II inh -2, Runt-CBFb FRET 2 and Runt-SMMHC FRET 4.
For CN1CCc2c(sc(NC(=O)Cc3ccc(F)cc3)c2C(N)=O)C1 the results were PHOSPHO1 block 30 and RanGTP-Imp inh 131*.
`CC(=O)c1cccc(OCc2cc(C(=O)N3C[C@@H](C)O[C@@H](C)C3)no2)c1` gave PHOSPHO1 block 30 and RanGTP-Imp inh 2.
Cc1ccnc(NC(=O)c2ccc(S(=O)(=O)c3ccccc3)cc2)c1 was read as Wee1 degr inh -1, PHOSPHO1 block 61*, RanGTP-Imp inh -1, HMGR II inh -2, Runt-CBFb FRET -6 and Runt-SMMHC FRET 1.
`N#Cc1c(N)sc(=S)c2c1CCCC2` gave Wee1 degr inh 1, PHOSPHO1 block 99*, RanGTP-Imp inh -22, HMGR II inh 0, Runt-CBFb FRET -4 and Runt-SMMHC FRET -58.
Screening O=C1CC(c2ccccc2)CC(O)=C1C=NCc1ccccc1Cl (stereo unspecified) returned Wee1 degr inh 9.3*, PHOSPHO1 block 35, RanGTP-Imp inh -2, HMGR II inh 0, Runt-CBFb FRET -3 and Runt-SMMHC FRET 3.
Screening COc1ccc(/C=C(/C#N)S(=O)(=O)c2ccc(C)cc2)cc1 returned Wee1 degr inh -1, PHOSPHO1 block 6, RanGTP-Imp inh -15, HMGR II inh 40*, Runt-CBFb FRET 1 and Runt-SMMHC FRET 2.
`Cc1ccc(C(c2c(C)[nH][nH]c2=O)c2c(C)[nH][nH]c2=O)cc1` gave PHOSPHO1 block 31 and RanGTP-Imp inh -3.
For COc1ccccc1-c1n[nH]c(=S)n1-c1ccccc1 the results were Wee1 degr inh -1, PHOSPHO1 block 89*, RanGTP-Imp inh 0, HMGR II inh -1, Runt-CBFb FRET 11 and Runt-SMMHC FRET 9.
O=C(O)CC1(CC(=O)Nc2cc(F)ccc2Cl)CCCCC1 was read as Wee1 degr inh 4, PHOSPHO1 block 12, RanGTP-Imp inh 1, Runt-CBFb FRET -2 and Runt-SMMHC FRET -2.
Screening CCN(CC)c1ccc(NC(=O)Cn2cc3c(n2)CCC(C)C3)c(C)c1 (stereo unspecified) returned Wee1 degr inh -2, PHOSPHO1 block 83*, RanGTP-Imp inh inconclusive, HMGR II inh -5, Runt-CBFb FRET 24 and Runt-SMMHC FRET 32.
Screening COCCCNC(=S)Nc1ccccc1[N+](=O)[O-] returned Wee1 degr inh 5, PHOSPHO1 block 60*, RanGTP-Imp inh 3, HMGR II inh 2, Runt-CBFb FRET 8 and Runt-SMMHC FRET -5.
For Cc1cccc(C(=O)NN2S(=O)(=O)c3ccccc3S2(=O)=O)c1 the results were Wee1 degr inh 6, PHOSPHO1 block -8, RanGTP-Imp inh 2, HMGR II inh -4, Runt-CBFb FRET 0 and Runt-SMMHC FRET 33.
COc1ccc(NC(=O)CSc2nnc(Cc3ccc(C)cc3)c(=O)n2N)cc1OC was read as RanGTP-Imp inh 1.
`CCN(Cc1ccccc1)C(=S)NC(=O)c1ccccc1Br` gave PHOSPHO1 block 22 and RanGTP-Imp inh -3.
Cc1cccn2c(=O)c3cc(C(=O)NCCc4ccccc4)c(=N)n(Cc4ccco4)c3nc12 was read as PHOSPHO1 block 32 and RanGTP-Imp inh 74*.
For CCn1ccc(C(=O)NC2=C(C#N)CCC2)n1 the results were Wee1 degr inh 9.7*, PHOSPHO1 block 2, RanGTP-Imp inh 0, HMGR II inh -7, Runt-CBFb FRET -2 and Runt-SMMHC FRET 0.
`NC(=O)COC(=O)C1CSC2(c3ccc(F)cc3)CCC(=O)N12` (stereo unspecified) gave PHOSPHO1 block 37 and RanGTP-Imp inh 2.
Screening CC1(C)CC(N2CCCC2)=CC(=[N+]2CCCCCC2)C1 returned Wee1 degr inh 0, PHOSPHO1 block -83, RanGTP-Imp inh 6, HMGR II inh -1, Runt-CBFb FRET -16 and Runt-SMMHC FRET 21.
COC(=O)c1ccccc1NC(=O)NCc1cccnc1 was read as Wee1 degr inh 1, PHOSPHO1 block 10, RanGTP-Imp inh -6, HMGR II inh -8, Runt-CBFb FRET 2 and Runt-SMMHC FRET -3.
O=C(NCc1ccccc1)C(c1ccccc1F)N(C(=O)c1csnn1)C1CCCC1 (stereo unspecified) was read as PHOSPHO1 block 4 and RanGTP-Imp inh -3.
Screening Nc1cc(C(=O)O)ccc1Sc1ccccc1C(=O)O returned Wee1 degr inh 1, PHOSPHO1 block 63*, RanGTP-Imp inh 9, HMGR II inh 1, Runt-CBFb FRET 5 and Runt-SMMHC FRET 10.
For Cc1cccc2cc3c(NC(=O)CC(C)C)nn(C)c3nc12 the results were Wee1 degr inh -2, PHOSPHO1 block 11, RanGTP-Imp inh 10, HMGR II inh 1, Runt-CBFb FRET 27 and Runt-SMMHC FRET 48.
CN1/C(=C/C2CC(=O)NC2=O)C(C)(C)c2ccccc21 (stereo unspecified) was read as Wee1 degr inh 13*, PHOSPHO1 block 26, HMGR II inh 1, Runt-CBFb FRET 0 and Runt-SMMHC FRET 0.
Screening N#Cc1c(N)n(CCNC(=O)c2ccccc2)c2nc3ccccc3nc12 returned Wee1 degr inh -2, PHOSPHO1 block -8, RanGTP-Imp inh 58*, HMGR II inh -2, Runt-CBFb FRET 111* and Runt-SMMHC FRET 76*.
For Cn1c(COc2ccc3ccccc3c2)nnc1SCC(=O)O the results were Wee1 degr inh 3, PHOSPHO1 block 62*, RanGTP-Imp inh 2, HMGR II inh 0, Runt-CBFb FRET 2 and Runt-SMMHC FRET 6.
`CCN1C(=O)c2cccc3c(S(=O)(=O)Nc4ccncc4)ccc1c23` gave Wee1 degr inh -2, PHOSPHO1 block -38, RanGTP-Imp inh 8, HMGR II inh -8, Runt-CBFb FRET -18 and Runt-SMMHC FRET 13.
CCn1nc(NC(=O)C(C)C)c2cc3ccc(C)cc3nc21 was read as RanGTP-Imp inh 8.

Compound activity (PubChem)
